In PMC9546099 (British Journal of Clinical Pharmacology, 2022):
Several values for one entry are separate records, joined by “and”; a condition that tells them apart may be missing. Equal values may be shown once. Where a name gives a salt, the structure may show the parent alone. Read-outs that look alike come from different tables or passages of the source. Blank lines part the entries; values can stand above or below the compound they belong to.

What was measured:
[1] = Metabolite profiling in plasma AUC pool by LC-AMS; type: in vivo, human; conditions: average, AMS radiodetection
Outline: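 A per-subject plasma AUC pool (Hamilton method) covered at least the last quantifiable time point. Plasma (5 g) was precipitated twice with acetonitrile, evaporated and resuspended in DMSO:acetonitrile:water 20:20:60. LC fractions were measured by AMS, with carbon content in duplicate. Peaks were assigned against spiked synthetic standards (UV 250 nm). Extraction recovery compared pool versus supernatant and reconstituted-extract radioactivity.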

[2] = type: in vivo, human; conditions: for Tmax: t max; for Tmax / Tlag: median (minimum - maximum)
Outline: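 Plasma was precipitated with acetonitrile plus internal standards, vortexed and centrifuged. Supernatant was diluted with water for validated LC-MS/MS of parent and metabolites, with quantification limit 10 ng/mL and calibration curves and QC samples in every batch. Noncompartmental analysis per subject gave geometric mean (%CV) parameters, with tmax as median (min–max).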

[3] = Metabolite profiling in urine and faeces by LC-MS and off-line radiodetection; type: in vivo, human
Outline: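 Urine was pooled per subject to ≥80% of recovered radioactivity and concentrated. Faeces were pooled to >90% of excreted radioactivity, plus cross-subject 48-72 h and 96-120 h pools; these were acetonitrile-extracted, dried and reconstituted in acetonitrile:water 20:80. Analysis used accurate-mass LC-MS (± switching, 70 000 resolution, 100-800 amu; HCD MS/MS 17 500) with off-line radiodetection, reported as % administered radioactivity.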

[4] = cited from earlier work
[5] = cited from earlier work; remark: listed apart in the source
[6] = rat; cited from earlier work
[7] = nonhuman primate [NHP]; cited from earlier work
[8] = test system: COMT; conditions: cited from earlier work; for IC50: read-out: IC50 against COMT
[9] = cited from earlier work; remark: listed apart in the source
[10] = male, human, plasma, oral, 100 mg

% of total circulating radioactivity [1]: 0.39%
SMILES: COc1cc(-c2nc(-c3c(C)c(Cl)c(C)[n+]([O-])c3Cl)no2)cc([N+](=O)[O-])c1O [BIA 9‐1101, 2,5-dichloro-3-(5-(4-hydroxy-3-methoxy-5-nitrophenyl)-1,2,4-oxadiazol-3-yl)-4,6 dimethylpyridine 1-oxide]

AUC(0-t) [2, 10]: 75 ng·h/mL
Cmax [2, 10]: 33.6 ng/mL
Tmax [2, 10]: 2 h
Tlag ([2]; plasma): 0.75 (0.500‐2.00) h
% of the administered radioactivity in urine ([3]; average, pooled urine): 1.72% and < 2%
SMILES: Cc1c(Cl)c(C)[n+]([O-])c(Cl)c1-c1noc(-c2cc(O[C@@H]3O[C@H](C(=O)O)[C@@H](O)[C@H](O)[C@H]3O)c(O)c([N+](=O)[O-])c2)n1 [BIA 9‐1106, 3-(5-(3-((2S,3R,4S,5S,6S)-6-carboxy-3,4,5-trihydroxytetrahydro-2H-pyran-2-yloxy)-4-hydroxy-5-nitrophenyl)-1,2,4-oxadiazol-3-yl)-2,5-dichloro-4,6-dimethylpyridine 1-oxide]

% of total circulating radioactivity [1]: 2.96%
SMILES: COc1cc(-c2nc(-c3c(C)c(Cl)c(C)[n+]([O-])c3Cl)no2)cc([N+](=O)[O-])c1O [BIA 9‐1100, 2,5-dichloro-3-(5-(4-hydroxy-3-methoxy-5-nitrophenyl)-1,2,4-oxadiazol-3-yl)-4,6-dimethylpyridine 1-oxide]

% of total circulating radioactivity [1]: 3.72%
SMILES: COc1c(O)cc(-c2nc(-c3c(C)c(Cl)c(C)[n+]([O-])c3SC[C@H](N)C(=O)O)no2)cc1[N+](=O)[O-].Cl [BIA 9‐5049, (R)-2-((2-amino-2-carboxyethyl)thio)-5-chloro-3-(5-(3-hydroxy-4-methoxy-5-nitrophenyl)-1,2,4-oxadiazol-3-yl)-4,6-dimethylpyridine 1-oxide hydrochloride]

AUC(0-inf) [2, 10]: 1890 ng·h/mL
AUC(0-t) [2, 10]: 1830 ng·h/mL
Cmax [2, 10]: 600 ng/mL
half-life [2, 10]: 1 h
Tmax [2, 10]: 2 h
Tlag ([2]; plasma): 0.250 (0.250‐0.500) h
% of total circulating radioactivity [1]: 12.1%
% of the administered radioactivity excreted in faeces ([3]; average, pooled faeces): 22.32%
unchanged parent observed in urine ([3]; in vivo): Only trace amounts
SMILES: Cc1c(Cl)c(C)[n+]([O-])c(Cl)c1-c1noc(-c2cc(O)c(O)c([N+](=O)[O-])c2)n1 [opicapone, 2,5‐dichloro‐3‐(5‐[3,4‐dihydroxy‐5‐nitrophenyl]‐1,2,4‐oxadiazol‐3‐yl)‐4,6‐dimethylpyridine 1‐oxide, reference compound]
cytotoxicity [4]: not to induce cytotoxicity
dose proportionality of the pharmacokinetic profile [5]: dose‐proportional up to 1200 mg
fraction of the dose recovered in faeces [6]: more than 70%
fraction of the dose recovered in faeces [7]: more than 70%

% of total circulating radioactivity [1]: 6.59%
SMILES: COc1c(O)cc(-c2nc(-c3c(C)c(Cl)c(C)[n+]([O-])c3Cl)no2)cc1[N+](=O)[O-] [BIA 9‐1104, 2,5-dichloro-3-(5-(3-hydroxy-4-methoxy-5-nitrophenyl)-1,2,4-oxadiazol-3-yl)-4,6-dimethylpyridine 1-oxide]
IC50 [8]: 429 nM

% of total circulating radioactivity [1]: 2.30%
SMILES: COc1c(OS(=O)(=O)O)cc(-c2nc(-c3c(C)c(Cl)c(C)[n+]([O-])c3Cl)no2)cc1[N+](=O)[O-].c1ccncc1 [BIA 9‐4584, pyridin-1-ium 5-(3-(2,5-dichloro-4,6-dimethyl-1-oxidopyridin-3-yl)-1,2,4-oxadiazol-5-yl)-2-methoxy-3-nitrophenyl sulfate]

plasma concentration ([2]; below the limit of quantification in almost all time points): < 10 ng/mL
SMILES: Cc1nc(Cl)c(-c2noc(-c3cc(O)c(O)c([N+](=O)[O-])c3)n2)c(C)c1Cl [BIA 9‐1079, 5-(3-(2,5-dichloro-4,6-dimethylpyridin-3-yl)-1,2,4-oxadiazol-5-yl)-3-nitrobenzene-1,2-diol]
IC50 [8]: 128 nM

AUCt ([2]; plasma, geometric mean (% CV)): 8120 (75.7) ng.h/ml
C max ([2]; plasma, geometric mean (% CV)): 115(48.7) ng/ml
Tlag ([2]; plasma): 1.05 (1.00‐2.00) h
% of total circulating radioactivity [1]: 58.6%
SMILES: Cc1c(Cl)c(C)[n+]([O-])c(Cl)c1-c1noc(-c2cc(OS(=O)(=O)O)c(O)c([N+](=O)[O-])c2)n1 [BIA 9‐1103, 5-(3-(2,5-dichloro-4,6-dimethyl-1-oxidopyridin-3-yl)-1,2,4-oxadiazol-5-yl)-2-hydroxy-3-nitrophenyl sulfate]
pharmacological activity on COMT [8]: pharmacologically inactive on COMT
pharmacological activity on COMT ([8]; listed as 3‐O‐sulfate‐opicapone): pharmacologically inactive
binding to plasma proteins [9]: more than 98%
